# Marks after values point to notes of the source that are not given here. Where no end group is shown, it is not given here.
# Legend:
# [1] = Tryptophan fluorescence emission maximum; type: physicochemical; details: POPC LUVs, pH 8.0 and pH 4.0, Trp fluorescence
# [2] = pH at which 50% of peptides are in the α-helical membrane inserted state; ref Vasquez-Montes et al. (2018); cited from earlier work
# [3] = Solubility in aqueous buffer; type: physicochemical; details: peptides solubilized to 20 μM in 5 mM sodium phosphate pH 8.0
# [4] = system: HSC3 cells; assay: Lactate dehydrogenase release assay; type: cell-based, human; details: 10 μM, 1 h, pH 7.4, 5.5 or 5.0, mean ± S.D., n = 3
# [5] = system: HSC3 cells expressing PTPRJ ectopically; assay: Cell viability assay; type: cell-based, human; details: 72 h recovery, MTT, n = 9
# Method in brief: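 HSC3 cells engineered to express wild-type PTPRJ, grown in high-glucose DMEM with 10% FBS at 37°C and 5% CO₂, seeded at 5000 cells/well overnight. Peptide in serum-free medium for 5 min at 37°C. Medium then acidified to target pH with citric acid-buffered medium (pH 2.0) for 10 min. Cells washed, then 72 h recovery in complete DMEM. MTT read-out, normalized to medium-only pH 7.4 cells. […]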
# [6] = system: EGFR phosphorylation (Tyr-1068 and Tyr-1173) in HSC3 cells expressing wild-type PTPRJ; assay: EGFR Tyr phosphorylation level by immunoblotting; type: cell-based, human; details: 10 μM, 10 min, indicated pHs (7.4, 5.5, 5.0), then EGF
# Method in brief: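 HSC3 cells engineered to express wild-type PTPRJ, seeded and grown overnight, then serum-starved 2 h. Peptide in serum-free medium for 5 min at 37°C; medium acidified with citrate-buffered medium (pH 2.0) to reach final 10 μM; 10 min at 37°C; then EGF 10 ng/mL for 10 min. Lysates immunoblotted for pY1068, pY1173 and total EGFR; chemiluminescence; densitometric phospho/total ratio, mean values.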
# [7] = system: HSC3 cells ectopically expressing PTPRJ; assay: Wound healing scratch assay; type: cell-based, human; details: 10 μM, 10 min, n = 8-11
# Method in brief: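 PTPRJ-expressing HSC3 monolayers, confluent at 24 h, serum-starved 2 h. Peptide added in serum-free medium at pH 7.4 (5 min, 37°C), then pH lowered with citrate-buffered medium (pH 2.0) to reach final concentration; 10 min exposure. Monolayer scratched, then complete medium with EGF 50 ng/mL, 37°C, 10 h. Closure taken as percent area change from start to end, normalized to cells treated at pH 7.4.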
# [8] = system: EGFR phosphorylation (Tyr-1068 and Tyr-1173) in HSC3 cells expressing wild-type PTPRJ; details: 10 μM, 1-h treatment; ref Bloch et al., 2019; cited from earlier work
# [9] = system: HSC3 cells ectopically expressing PTPRJ; details: 10 μM, 1-h treatment; ref Bloch et al., 2019; cited from earlier work
sequence,measurement,setting,value
DDDDDDTTLLLLS DIGA IMWVSLVDLIADADEG [hybrid1],partitioning into the lipid bilayer,[1],does not partition into the lipid bilayer
AAEQNPIYWARYDWLFTTPLLLLDLALLVDADEGG [pHLIP(WT‐Ala)],pK50,[2],6.1 ^b
DDTTLLLLSEIGAGMWVSLVELIADADEG [hybrid7],solubility in aqueous buffer,[3],readily soluble in aqueous buffer
same,release of LDH (membrane integrity),[4],Neither hybrid7 nor low pH treatment causes a significant release of LDH
same,cell viability,"[5]; pH 5.5, 10 μM, 10 min treatment",20%
DDTTLLLLSEIGLGMWVSLVELIADADEG [hybrid7‐control],change in EGFR phosphorylation level,[6],no changes in phosphorylation level
same,decrease / inhibition in cell migration (wound closure),"[7]; pH 5.0, EGF 50 ng/mL 10 h",30%
same,effect on cell migration (wound closure),"[7]; pH 5.5, EGF 50 ng/mL 10 h",does not result in any effect
same,effect on cell viability,"[5]; pH 7.4 or 5.5, 10 min treatment",had no effect at either high or acidic pH
AAEQNPIYWARYDWLFTTGLLLLDLALLVDADEGG [pHLIP(P20G)],pK50,[2],7.2 ^b
KKTTLLLL S SIG A IMW V SLVCLIAVKGSNKK [RJbinder],decrease in phosphorylation at Tyr-1068 and Tyr-117,[8],20%–30%
same,decrease in cell migration,[9],20%
